Reference: ChEMBL document CHEMBL1148625, “3-(1,1-dioxo-2H-(1,2,4)-benzothiadiazin-3-yl)-4-hydroxy-2(1H)-quinolinones, potent inhibitors of hepatitis C virus RNA-dependent RNA polymerase” (J Med Chem, 2006)
pIC50: −log10 of the molar value. Blank lines part the entries; values can stand above or below the molecule they belong to.

Legend:
[1] = biological target: RNA-directed RNA polymerase (Hepacivirus hominis, UniProt O39930); experiment: Inhibitory activity against HCV delta 21 NS5B RNA polymerase by SPA assay; design: species or system Hepatitis C virus subtype 1b
[2] = biological target: RNA-directed RNA polymerase (Hepacivirus hominis) (UniProt O39930); experiment: Inhibition of HCV RNA replication in Huh7 cells; format: functional, cell-based; conditions: Huh-7
In short: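 Huh-7 subgenomic replicon cells were seeded at 3 × 10³/well in DMEM with 10% FCS, 1% NEAA and 1 mg/mL G418, and allowed 4 h to attach. Eleven 2.5-fold DMSO dilutions were added (final 10,000 to 1.0 nM) and cells incubated 40 h. Neo RNA was measured by TaqMan RT-PCR, normalised to cyclophilin against DMSO controls; n = 8 wells per dilution.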

[3] = Clearance in Sprague-Dawley rat at 1.3 mg/kg, iv or 7.7 mg/kg, po; format: ADME, organism-based; conditions: in vivo
In short: (§1)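 Single intravenous or oral doses given to Sprague-Dawley rats. Values are reported as means: Cmax (ng/mL), half-life (min), plasma clearance (mL/min/kg), steady-state volume of distribution (L/kg) and oral bioavailability F (%).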

[4] = Clearance in cynomolgus monkey at 1.8 mg/kg, iv or 1.6 mg/kg, po; format: ADME, organism-based, Macaca fascicularis; conditions: in vivo
In short: (§2)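 Single-dose administration, given both intravenously and orally, to Sprague-Dawley rats, beagle dogs or cynomolgus monkeys. Plasma pharmacokinetic parameters are reported as means: Cmax in ng/mL, terminal half-life in min, clearance in mL/min/kg, steady-state volume of distribution in L/kg, and oral bioavailability F in %.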

[5] = Oral bioavailability in Sprague-Dawley rat at 1.3 mg/kg, iv or 7.7 mg/kg, po; format: ADME, organism-based; conditions: in vivo; in short: as §1
[6] = Oral bioavailability in Beagle dog at 0.9 mg/kg, iv or 1.1 mg/kg, po; format: ADME, organism-based, Canis lupus familiaris; conditions: in vivo
In short: (§3)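 Single-dose study, with separate intravenous and oral administrations at the listed mg/kg. Plasma concentrations were followed over time, and mean values were derived for Cmax, T1/2, clearance (mL/min/kg), Vdss (L/kg) and oral bioavailability (%).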

[7] = Oral bioavailability in cynomolgus monkey at 1.8 mg/kg, iv or 1.6 mg/kg, po; format: ADME, organism-based, Macaca fascicularis; conditions: in vivo; in short: as §2
[8] = Volume of distribution in Sprague-Dawley rat at 1.3 mg/kg, iv or 7.7 mg/kg, po; format: ADME, organism-based; conditions: in vivo, read-out: Vdss; in short: as §1
[9] = Volume of distribution in Beagle dog at 0.9 mg/kg, iv or 1.1 mg/kg, po; format: ADME, organism-based, Canis lupus familiaris; conditions: in vivo, read-out: Vdss; in short: as §3
[10] = Volume of distribution in cynomolgus monkey at 1.8 mg/kg, iv or 1.6 mg/kg, po; format: ADME, organism-based, Macaca fascicularis; conditions: in vivo, read-out: Vdss; in short: as §2
[11] = Half life in Sprague-Dawley rat at 1.3 mg/kg, iv or 7.7 mg/kg, po; format: ADME, organism-based; conditions: in vivo; in short: as §1
[12] = Half life in Beagle dog at 0.9 mg/kg, iv or 1.1 mg/kg, po; format: ADME, organism-based, Canis lupus familiaris; conditions: in vivo; in short: as §3
[13] = Half life in cynomolgus monkey at 1.8 mg/kg, iv or 1.6 mg/kg, po; format: ADME, organism-based, Macaca fascicularis; conditions: in vivo; in short: as §2
[14] = Cmax in Sprague-Dawley rat at 1.3 mg/kg, iv or 7.7 mg/kg, po; format: ADME, organism-based; conditions: in vivo; in short: as §1
[15] = Cmax in Beagle dog at 0.9 mg/kg, iv or 1.1 mg/kg, po; format: ADME, organism-based, Canis lupus familiaris; conditions: in vivo; in short: as §3
[16] = Cmax in cynomolgus monkey at 1.8 mg/kg, iv or 1.6 mg/kg, po; format: ADME, organism-based, Macaca fascicularis; conditions: in vivo; in short: as §2
[17] = Clearance in Beagle dog at 0.9 mg/kg, iv or 1.1 mg/kg, po; conditions: in vivo
[18] = Cmax in Sprague-Dawley rat at 1.2 mg/kg, iv or 3.7 mg/kg, po; format: ADME, organism-based; conditions: in vivo; in short: as §2
[19] = Cmax in Beagle dog at 0.9 mg/kg, iv or 3.6 mg/kg, po; format: ADME, organism-based, Canis lupus familiaris; conditions: in vivo
In short: (§4)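 Single-dose pharmacokinetics in the named species, given iv and orally at the stated doses. Plasma Cmax, half-life, clearance, steady-state volume of distribution and oral bioavailability were reported as mean values.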

[20] = Cmax in cynomolgus monkey at 1.0 mg/kg, iv or 3.6 mg/kg, po; format: ADME, organism-based, Macaca fascicularis; conditions: in vivo; in short: as §4
[21] = Clearance in Sprague-Dawley rat at 1.2 mg/kg, iv or 3.7 mg/kg, po; format: ADME, organism-based; conditions: in vivo; in short: as §2
[22] = Clearance in Beagle dog at 0.9 mg/kg, iv or 3.6 mg/kg, po; format: ADME, organism-based, Canis lupus familiaris; conditions: in vivo; in short: as §4
[23] = Clearance in cynomolgus monkey at 1.0 mg/kg, iv or 3.6 mg/kg, po; format: ADME, organism-based, Macaca fascicularis; conditions: in vivo; in short: as §4
[24] = Oral bioavailability in Sprague-Dawley rat at 1.2 mg/kg, iv or 3.7 mg/kg, po; format: ADME, organism-based; conditions: in vivo; in short: as §2
[25] = Oral bioavailability in Beagle dog at 0.9 mg/kg, iv or 3.6 mg/kg, po; format: ADME, organism-based, Canis lupus familiaris; conditions: in vivo; in short: as §4
[26] = Oral bioavailability in cynomolgus monkey at 1.0 mg/kg, iv or 3.6 mg/kg, po; format: ADME, organism-based, Macaca fascicularis; conditions: in vivo; in short: as §4
[27] = Volume of distribution in Sprague-Dawley rat at 1.2 mg/kg, iv or 3.7 mg/kg, po; format: ADME, organism-based; conditions: in vivo, read-out: Vdss; in short: as §2
[28] = Volume of distribution in Beagle dog at 0.9 mg/kg, iv or 3.6 mg/kg, po; format: ADME, organism-based, Canis lupus familiaris; conditions: in vivo, read-out: Vdss; in short: as §4
[29] = Volume of distribution in cynomolgus monkey at 1.0 mg/kg, iv or 3.6 mg/kg, po; format: ADME, organism-based, Macaca fascicularis; conditions: in vivo, read-out: Vdss; in short: as §4
[30] = Half life in Sprague-Dawley rat at 1.2 mg/kg, iv or 3.7 mg/kg, po; format: ADME, organism-based; conditions: in vivo; in short: as §2
[31] = Half life in Beagle dog at 0.9 mg/kg, iv or 3.6 mg/kg, po; format: ADME, organism-based, Canis lupus familiaris; conditions: in vivo; in short: as §4
[32] = Half life in cynomolgus monkey at 1.0 mg/kg, iv or 3.6 mg/kg, po; format: ADME, organism-based, Macaca fascicularis; conditions: in vivo; in short: as §4
[33] = Clearance in Sprague-Dawley rat at 0.8 mg/kg, iv or 5.8 mg/kg, po; format: ADME, organism-based; conditions: in vivo; in short: as §4
[34] = Clearance in Beagle dog at 0.8 mg/kg, iv or 1.8 mg/kg, po; format: ADME, organism-based, Canis lupus familiaris; conditions: in vivo; in short: as §2
[35] = Oral bioavailability in Sprague-Dawley rat at 0.8 mg/kg, iv or 5.8 mg/kg, po; format: ADME, organism-based; conditions: in vivo; in short: as §4
[36] = Oral bioavailability in Beagle dog at 0.8 mg/kg, iv or 1.8 mg/kg, po; format: ADME, organism-based, Canis lupus familiaris; conditions: in vivo; in short: as §2
[37] = Volume of distribution in Sprague-Dawley rat at 0.8 mg/kg, iv or 5.8 mg/kg, po; format: ADME, organism-based; conditions: in vivo, read-out: Vdss; in short: as §4
[38] = Volume of distribution in Beagle dog at 0.8 mg/kg, iv or 1.8 mg/kg, po; format: ADME, organism-based, Canis lupus familiaris; conditions: in vivo, read-out: Vdss; in short: as §2
[39] = Half life in Sprague-Dawley rat at 0.8 mg/kg, iv or 5.8 mg/kg, po; format: ADME, organism-based; conditions: in vivo; in short: as §4
[40] = Half life in Beagle dog at 0.8 mg/kg, iv or 1.8 mg/kg, po; format: ADME, organism-based, Canis lupus familiaris; conditions: in vivo; in short: as §2
[41] = Cmax in Beagle dog at 0.8 mg/kg, iv or 1.8 mg/kg, po; format: ADME, organism-based, Canis lupus familiaris; conditions: in vivo; in short: as §2

RNA-directed RNA polymerase (Hepacivirus hominis), sequence (O39930 1-591): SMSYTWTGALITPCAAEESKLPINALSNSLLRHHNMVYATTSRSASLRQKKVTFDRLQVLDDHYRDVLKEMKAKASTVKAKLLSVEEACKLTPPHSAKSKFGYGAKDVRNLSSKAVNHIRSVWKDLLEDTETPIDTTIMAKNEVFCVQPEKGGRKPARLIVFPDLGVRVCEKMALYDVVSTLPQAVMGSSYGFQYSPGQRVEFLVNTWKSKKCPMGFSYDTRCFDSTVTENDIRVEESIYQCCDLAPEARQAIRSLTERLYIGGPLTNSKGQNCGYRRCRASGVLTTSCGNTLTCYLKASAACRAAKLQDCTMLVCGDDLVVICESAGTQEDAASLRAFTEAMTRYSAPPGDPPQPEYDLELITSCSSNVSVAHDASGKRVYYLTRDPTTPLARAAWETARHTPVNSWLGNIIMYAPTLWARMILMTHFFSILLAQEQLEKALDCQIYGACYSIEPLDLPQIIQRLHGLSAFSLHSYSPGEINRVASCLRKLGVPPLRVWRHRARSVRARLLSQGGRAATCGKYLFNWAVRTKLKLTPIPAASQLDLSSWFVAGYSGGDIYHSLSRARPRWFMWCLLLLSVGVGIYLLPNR
RNA-directed RNA polymerase, sequence (O39930 whole entry): as the sequence (O39930 1-591) above

Compound: Nc1ccc2c(c1)c(O)c(C1=NS(=O)(=O)c3ccccc3N1)c(=O)n2CCC1CC1
pIC50 [1]: 7.49
EC90 [2]: 0.593 µM

Compound: O=c1c(C2=NS(=O)(=O)c3ccccc3N2)c(O)c2ccccc2n1CC1CCC1
EC90 [2]: 1.19 µM

Compound: O=c1c(C2=NS(=O)(=O)c3ccccc3N2)c(O)c2ccccc2n1CCC1CC1
clearance [3]: 1.7 mL/min/kg
clearance [4]: 1.73 mL/min/kg
bioavailability [5]: 78%
bioavailability [6]: 100%
bioavailability [7]: > 40%
Vd [8]: 0.25 L/kg
Vd [9]: 0.15 L/kg
Vd [10]: 0.19 L/kg
half-life [11]: 1.87 h
half-life [12]: 4.82 h
half-life [13]: 1.35 h
pIC50 [1]: 7.89
EC90 [2]: 0.808 µM
Cmax [14]: 6460 ng/mL
Cmax [15]: 5400 ng/mL
Cmax [16]: 7920 ng/mL
clearance [17]: 0.47 mL/min/kg

Compound: CC(C)CCn1c(=O)c(C2=NS(=O)(=O)c3ccccc3N2)c(O)c2ccccc21
clearance [33]: 10.1 mL/min/kg
clearance [34]: 0.5 mL/min/kg
bioavailability [35]: 70%
bioavailability [36]: 89%
Vd [37]: 0.44 L/kg
Vd [38]: 0.53 L/kg
half-life [39]: 0.607 h
half-life [40]: 14.3 h
EC90 [2]: 1.42 µM
Cmax [41]: 2230 ng/mL

Compound: CCCCn1c(=O)c(C2=NS(=O)(=O)c3ccccc3N2)c(O)c2ccccc21
pIC50 [1]: 6.70
EC90 [2]: 3.76 µM

Compound: O=c1c(C2=NS(=O)(=O)c3ccccc3N2)c(O)c2ccccc2n1Cc1ccoc1
pIC50 [1]: 7.57
EC90 [2]: 2.53 µM

Further lines, results first:

EC90 [2]: 4.95 µM
Compound: CC(C)CCn1c(=O)c(C2=NS(=O)(=O)c3ccccc3N2)c(O)c2cc(F)ccc21

EC90 [2]: 9.61 µM
Compound: CC(C)CCn1c(=O)c(C2=NS(=O)(=O)c3ccccc3N2)c(O)c2cc(NCC(=O)O)ccc21

pIC50 [1]: 7.37
EC90 [2]: 3.83 µM
Compound: CC(C)CCn1c(=O)c(C2=NS(=O)(=O)c3ccccc3N2)c(O)c2cc(Cl)ccc21

EC90 [2]: 2.41 µM
Compound: CC(C)CCn1c(=O)c(C2=NS(=O)(=O)c3ccccc3N2)c(O)c2cc(OCC(N)=O)ccc21

EC90 [2]: 0.998 µM
Compound: CCOC(=O)CNc1ccc2c(c1)c(O)c(C1=NS(=O)(=O)c3ccccc3N1)c(=O)n2CCC(C)C

Cmax [18]: 1220 ng/mL
Cmax [19]: 1960 ng/mL
Cmax [20]: 2140 ng/mL
clearance [21]: 1.65 mL/min/kg
clearance [22]: 1.09 mL/min/kg
clearance [23]: 5.32 mL/min/kg
bioavailability [24]: 100%
bioavailability [25]: > 50%
bioavailability [26]: > 53%
Vd [27]: 0.81 L/kg
Vd [28]: 0.72 L/kg
Vd [29]: 0.34 L/kg
half-life [30]: 5.29 h
half-life [31]: 9.06 h
half-life [32]: 0.828 h
pIC50 [1]: 7.33
EC90 [2]: 0.831 µM
Compound: Cc1ccc2c(c1)c(O)c(C1=NS(=O)(=O)c3ccccc3N1)c(=O)n2CCC(C)C

EC90 [2]: 1.61 µM
Compound: CC(C)CCn1c(=O)c(C2=NS(=O)(=O)c3ccccc3N2)c(O)c2cc(OCC#N)ccc21
